# AI-2 QS modul: Vibrio harveyi AI-2 quorum sensing modulators, primary screen, JMH597 strain, luminescence/OD600 ratio; Vibrio harveyi JMH597 AI-2 luminescence/OD600 ratio, 9 h; hits give low values; strain lacks LuxN and CqsS sensors; 0 = neutral-control median; 300,000 compounds, 0.4% hits; AID 2094, 2009; activity change, % at 7.5 µM; in the data active = activity change below about -75%, passing the limit was not always enough; inconclusive = no clear call, values can overlap the other calls;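 note: luminescence divided by OD600 gain over 9 h not by final OD600 alone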
# HSF-1 act: HSF-1 activators, primary screen, NIH3T3-HGL cells, MG132 stress, luminescence, single point. activation, % at 9 µM. NIH3T3-HGL HSF-1 luciferase reporter, 8 h; 100% = twice DMSO control signal. 300,000 compounds, 1.7% hits;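 active = mean replicate activation of at least 50% with a set share of replicates each reaching 50%; inconclusive = only one of those two conditions met; inactive = mean below 50% and too few replicates reaching it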;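 note: 0% = median of the neutral control wells and 100% = twice that signal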
# HCV core dimer: inhibitors of HCV core protein dimerization, primary screen, biochemical, TR-FRET, high-throughput; TR-FRET GST/Flag-core106 dimerization, 1536-well; 300,000 compounds, 0.33% hits; inhibition, % at 5 µM; AID 1899, 2009;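 active = inhibition above the mean of all tested compounds plus 3 SD, set per screening campaign, cut at about 45% in these data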
#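 Assay system: Tagged HCV core106 pair (GST and Flag) | Buffer or medium: KF-containing HEPES buffer, pH 7.45, DTT, CHAPS, BSA | Also added: Eu donor and XL665 acceptor anti-tag antibodies | Dosing: One concentration, 5 µM, in 0.5% DMSO | Timing: 4 h at 22.5 °C | Technique: TR-FRET 671 and 617 nm emission | Repeats: Singlicate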
# HSF1 inhib: HSF1 inhibitors in luciferase reporter cells, primary screen, cell-based, NIH3T3, luminescence; 300,000 compounds, 0.77% hits; AID 2098, 2009; activity change, negative = inhibition, % at 7.5 µM (by protocol); NIH3T3-HGL HSE-luciferase, MG132-induced, luminescence 8 h; hits give low values;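 active = more than half of replicate wells show activity change below -50%, luminescence cut by over half; inconclusive = some wells, but at most half, below -50%; inactive = no replicate well below -50%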;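 note: luciferase reports HSF-1 transcriptional activity via heat shock element; 0% = median of DMSO wells and -100% = zero luminescence signal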
# PHOSPHO1 block: PubChem AID 1565. 290,000 compounds, 1.1% hits. inhibition, % at 13.3 µM. Phosphoethanolamine/phosphocholine phosphatase (Homo sapiens), Q8TCT1. recombinant PHOSPHO1, absorbance phosphatase assay; in the data active = inhibition above about 60%
# Target sequence (Q8TCT1 whole entry, looked up): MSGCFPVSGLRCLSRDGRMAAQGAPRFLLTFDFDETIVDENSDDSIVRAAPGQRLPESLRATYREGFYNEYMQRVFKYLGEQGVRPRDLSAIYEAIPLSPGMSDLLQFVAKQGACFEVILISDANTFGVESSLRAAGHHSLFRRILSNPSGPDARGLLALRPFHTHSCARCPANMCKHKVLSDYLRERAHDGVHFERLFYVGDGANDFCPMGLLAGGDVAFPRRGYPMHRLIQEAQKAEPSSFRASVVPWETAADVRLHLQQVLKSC
# ALR H2O2 inh: inhibitors of human ALR sulfhydryl oxidase, primary screen, biochemical, H2O2 detection, HRP-luminol luminescence, single point; inhibition, % (concentration not given with the values); 290,000 compounds, 3.8% hits; purified ALR, DTT oxidation; AID 485317, 2010;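 active = mean replicate inhibition above about 79%, with every replicate also reaching it, limit read from the data; inconclusive = only one of the two criteria met; inactive = mean below limit and not every replicate reaching it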
# Target sequence (P55789 whole entry, looked up): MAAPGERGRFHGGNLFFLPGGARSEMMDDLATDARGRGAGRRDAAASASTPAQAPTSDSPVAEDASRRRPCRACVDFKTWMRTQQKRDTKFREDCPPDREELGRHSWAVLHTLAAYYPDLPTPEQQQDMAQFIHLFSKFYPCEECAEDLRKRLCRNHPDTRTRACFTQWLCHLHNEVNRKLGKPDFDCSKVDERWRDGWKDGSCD
# JMH597 growth rt: Vibrio harveyi growth inhibition, confirmation, counter-screen for AI-2 quorum sensing project, JMH597 strain, OD600 absorbance; 9 h; lacks LuxN and CqsS sensors; 750 compounds, 1% hits; shares compounds with AI-2 QS modul; growth inhibition, % at 7.5 µM;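 active = every replicate shows growth inhibition above 50%; inconclusive = at least half, but not all, replicates pass that cutoff; inactive = fewer than half of replicates pass it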
# BB721 const-QS lum: luminescence inhibition in constitutive-on V. harveyi, confirmation, counter-screen for LuxS inhibitor project, strain BB721, luminescence readout. AID 2727, 2010. inhibition, % at 7.5 µM. Vibrio harveyi BB721 luminescence, 9 h. shares compounds with AI-2 QS modul. 750 compounds, 95% hits;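 active = inhibition above about 80% in every replicate, not just on average, limit read from the data; inconclusive = at least half of replicates past the limit, but not all; inactive = fewer than half of replicates past the limit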
# BB721 growth rt: growth inhibition of V. harveyi BB721, confirmation, cytotoxicity control for AI-2 quorum sensing inhibitors, strain BB721, absorbance OD600; growth inhibition, % at 7.5 µM; shares compounds with AI-2 QS modul; 750 compounds, 3% hits; Vibrio harveyi BB721 growth, 9 h; AID 2728, 2010;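 active = every replicate shows growth inhibition above 50%; inconclusive = at least half but not all replicates above 50% inhibition; inactive = under half of replicates above 50% inhibition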
# JMH597 AI-2 mod: Vibrio harveyi AI-2 signaling luminescence modulation – JMH597 strain, confirmation | inhibition, % at 7.5 µM | 750 compounds, 97% hits | Vibrio harveyi JMH597 AI-2 quorum sensing luminescence, 9 h; luxN and CqsS knockout, AI-2 only | shares compounds with AI-2 QS modul | AID 2736, 2010;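 active = every replicate shows more than 75% inhibition of signal versus neutral control wells; inconclusive = half to three quarters of replicates exceed 75% inhibition; inactive = fewer than half of replicates exceed 75% inhibition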
# * = called active by the depositor; ? = inconclusive; / = no result shown. A selection: hits, their analogues and other compounds. The true share with any hit is near 6.8%.
SMILES,AI-2 QS modul,HSF-1 act,HCV core dimer,HSF1 inhib,PHOSPHO1 block,ALR H2O2 inh,JMH597 growth rt,BB721 const-QS lum,BB721 growth rt,JMH597 AI-2 mod
O=C(CN1C(=O)NC2(CCOc3ccccc32)C1=O)Nc1cccc(Cl)c1 (configuration not stated),-93*,7,-5,1,24,24,-5,96*,-8,98*
Cc1ccc(C(=O)OCCOc2cccc(Cl)c2)cc1S(=O)(=O)N1CCOCC1,18,30,-3,12,/,-30,/,/,/,/
CCN(CC)S(=O)(=O)c1ccc(/C=C/C(=O)OCC(=O)N(C(C)C)C(C)C)cc1,14,-2,6,-2,15,-5,/,/,/,/
O=C(COC(=O)COc1ccccc1)Nc1cccnc1Cl,/,/,/,/,/,-10,/,/,/,/
CCCC1(c2ccccc2)NC(=O)N(CC(=O)NCc2ccc(C)cc2)C1=O (configuration not stated),-91*,-15,12,11,14,-14,-6,89*,-13,94*
O=C(/C=C/c1cccs1)NCc1cccs1,-83*,7,-4,6,/,-9,9,92*,6,92*
Nc1ccc(S(=O)(=O)NNC(=O)C(=O)NNc2ccccc2)cc1,9,3,-6,-5,-7,/,/,/,/,/
O=C(CSc1nncs1)Nc1ccc(S(=O)(=O)N2CCCC2)cc1,-83*,0,-3,-6,-53,-4,0,93*,19,95*
COc1ccc(CNC(=O)Nc2ccccc2)cc1,-88*,21,2,9,6,1,5,95*,22,96*
Cc1cc(C)c2cc3c(N)c(C(=O)N4CCc5ccccc5C4)sc3nc2c1,36,-42,4,-28,2,-2,/,/,/,/
Cn1c(=S)[nH]c2[nH]c(=O)cnc2c1=O,6,-20,3,-9,7,10,/,/,/,/
Nc1nc(-c2ccc(Oc3ccccc3)cc2)cs1,-95*,3,-10,-2,32,99*,-32,96*,-94,98*
CCCN(CC(=O)Nc1ccc(F)c(F)c1F)C(=O)c1cc([N+](=O)[O-])ccc1N1CCOCC1,16,-8,3,-3,/,0,/,/,/,/
CC1CC(=O)N(CC(=O)Nc2ccc(Br)cc2)c2ccccc2S1(=O)=O (configuration not stated),-83*,17,0,11,18,1,-15,96*,-17,97*
Cc1cc(NC(=O)Cn2nc3c(cc2=O)CCCC3)ccc1Br,-97*,-2,0,-4,-12,-7,10,100*,-4,100*
CCOC(=O)CC1CCCCN1C(=O)c1cc(COc2cccc3cnccc23)on1 (configuration not stated),-86*,-10,-11,-2,40,-13,22,88*,23,93*
CSc1ccccc1NC(=O)CSCc1ccccc1Br,-9,21,2,19,4,-13,/,/,/,/

# Screens from PubChem.
